Test results taken from ChEMBL document CHEMBL1123485, “A lymphotropic prodrug of L-dopa: synthesis, pharmacological properties, and pharmacokinetic behavior of 1,3-dihexadecanoyl-2-[(S)-2-amino-3-(3,4-dihydroxyphenyl)prop anoyl] propane-1,2,3-triol” (J Med Chem, 1986).
Where “and” joins values, the source holds several entries; their conditions need not be identical. Equal entries are not always repeated.

Legend:
[1] = system: Mus musculus; experiment: Peak plasma concentration expresses the ability of compound for the release of L-Dopa in the plasma of mouse after oral administration of 0.5 mmol/kg; settings: in vivo
[2] = Peak plasma concentration expresses the ability of compound for the release of dopamine in the plasma of monkey after oral administration of 0.5 mmol/kg; settings: simiiformes, in vivo
[3] = Peak plasma concentration expresses the ability of compound for the release of L-Dopa in the plasma of monkey after oral administration of 0.5 mmol/kg; settings: simiiformes, in vivo
[4] = Time of maximum L-Dopa plasma concentration was measured in mouse ofter oral administration of the compound; settings: in vivo
[5] = system: Rattus norvegicus; experiment: Peak plasma concentration expresses the ability of compound for the release of L-Dopa in the plasma of rat after oral administration of 0.5 mmol/kg; settings: in vivo
[6] = system: Rattus norvegicus; experiment: Time of maximum L-Dopa plasma concentration was measured in rat ofter oral administration of the compound; assay type: ADME, organism-based; settings: in vivo
Procedure, shortened: (§1)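 Overnight-fasted male Wistar rats (230–250 g), five per compound, received 0.5 mmol/kg orally. Tail-vessel blood was sampled at 10, 20 and 30 min and 1–6 h. Plasma was deproteinized with perchloric acid and centrifuged, then L-Dopa and dopamine were measured by reversed-phase HPLC with fluorometric detection, quantified by peak area. Cmax (nmol/mL) and tmax (min) were taken from the mean curves.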

[7] = system: Rattus norvegicus; experiment: Time of maximum dopamine plasma concentration was measured in rat ofter oral administration of the compound; assay type: ADME, organism-based; settings: in vivo
Procedure, shortened: as §1

[8] = system: Mus musculus; experiment: Peak plasma concentration expresses the ability of compound for the release of dopamine in the plasma of mouse after oral administration of […]; assay type: ADME, organism-based; set-up: route oral; settings: in vivo
Procedure, shortened: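 Male NMRI mice (20–25 g), five per time point and compound, received 0.5 mmol/kg orally. They were decapitated at 10, 20 and 30 min and 1–6 h. Blood was collected, deproteinized with perchloric acid and assayed for L-Dopa and dopamine by HPLC with fluorometric detection. Cmax is given in nmol/mL and tmax in min.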

[9] = Time of maximum L-Dopa plasma concentration was measured in monkey ofter oral administration of the compound; assay type: ADME, organism-based; settings: simiiformes, in vivo
Procedure, shortened: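 A single male Cynomolgus monkey (2.7 kg) was fasted 12 h and given 0.5 mmol/kg orally. Blood was drawn from the femoral vein, and plasma L-Dopa and dopamine were assayed by HPLC with fluorometric detection. Cmax is the peak plasma concentration (nmol/mL); tmax is the time of that peak (min).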

[10] = system: Rattus norvegicus; experiment: Peak plasma concentration expresses the ability of compound for the release of dopamine in the plasma of rat after oral administration of 0.5 mmol/kg; settings: in vivo

Cmax [1] [nM ml-1] | Cmax [2] [nM ml-1] | Cmax [3] [nM ml-1] | T max [4] [h] | Cmax [5] [nM ml-1] | T max [6] [h] | T max [7] | Cmax [8] | T max [9] [h] | Cmax [10] [nM ml-1] | SMILES
1.12 | 8.1 | 9.5 | 0.5 | 16.2 | – | – | – | – | – | N[C@@H](Cc1ccc(O)c(O)c1)C(=O)O [LEVODOPA]
– | 6.1 | 18.3 | 2 | 24.6 | 3 | 4 h and 2.5 h | 1.6 nM ml-1 and 3.54 nM ml-1 | 1.83 | 17.1 | CCCCCCCCCCCCCCCC(=O)OCC(COC(=O)CCCCCCCCCCCCCCC)OC(=O)C(N)Cc1ccc(O)c(O)c1 (centres undefined)
